Measurements reported in ChEMBL document CHEMBL3769383, “Cefsulodin Inspired Potent and Selective Inhibitors of mPTPB, a Virulent Phosphatase from Mycobacterium tuberculosis” (ACS Med Chem Lett, 2015).
The source made the active and inactive calls. No cut-off for these calls is given here.

Assays:
BL21-DE3 = test: Potency index, ratio of SPAA IC50 to compound IC50 for Mycobacterium tuberculosis PTPB expressed in Escherichia coli BL21/DE3 cells
[1] = Inhibition of Mycobacterium tuberculosis PTPB expressed in Escherichia coli BL21/DE3 cells using pNPP as substrate after 5 mins by spectrophotometry
[2] = biological target: RAC-alpha serine/threonine-protein kinase (Mus musculus) (UniProt P31750); test: Effect on Akt phosphorylation in mouse RAW264.7 cells transfected with empty vector at 10 to 40 nM pre-treated for 1 hrs followed by stimulation with IFNgamma for 1 hr by Western blotting method; format: cell-based
[3] = biological target: Receptor-type tyrosine-protein phosphatase beta (Homo sapiens) (UniProt P23467); test: Inhibition of PTPbeta (unknown origin) using pNPP as substrate at 200 uM after 5 mins by spectrophotometry
Procedure, shortened: (§1)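 Single-point screen: the test compound is present at 200 μM in the assay (a compound concentration, not a substrate level). The read-out is phosphatase-catalysed hydrolysis of para-nitrophenyl phosphate.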

[4] = biological target: Tyrosine-protein phosphatase non-receptor type 7 (Homo sapiens) (UniProt P35236); test: Inhibition of HePTP (unknown origin) expressed in Escherichia coli using pNPP as substrate at 200 uM after 5 mins by spectrophotometry; procedure, shortened: as §1
[5] = biological target: Tyrosine-protein phosphatase non-receptor type 6 (Homo sapiens) (UniProt P29350); test: Inhibition of SHP1 (unknown origin) expressed in Escherichia coli using pNPP as substrate at 200 uM after 5 mins by spectrophotometry; procedure, shortened: as §1
Chain of Tyrosine-protein phosphatase non-receptor type 6 (Homo sapiens) (P29350 whole entry): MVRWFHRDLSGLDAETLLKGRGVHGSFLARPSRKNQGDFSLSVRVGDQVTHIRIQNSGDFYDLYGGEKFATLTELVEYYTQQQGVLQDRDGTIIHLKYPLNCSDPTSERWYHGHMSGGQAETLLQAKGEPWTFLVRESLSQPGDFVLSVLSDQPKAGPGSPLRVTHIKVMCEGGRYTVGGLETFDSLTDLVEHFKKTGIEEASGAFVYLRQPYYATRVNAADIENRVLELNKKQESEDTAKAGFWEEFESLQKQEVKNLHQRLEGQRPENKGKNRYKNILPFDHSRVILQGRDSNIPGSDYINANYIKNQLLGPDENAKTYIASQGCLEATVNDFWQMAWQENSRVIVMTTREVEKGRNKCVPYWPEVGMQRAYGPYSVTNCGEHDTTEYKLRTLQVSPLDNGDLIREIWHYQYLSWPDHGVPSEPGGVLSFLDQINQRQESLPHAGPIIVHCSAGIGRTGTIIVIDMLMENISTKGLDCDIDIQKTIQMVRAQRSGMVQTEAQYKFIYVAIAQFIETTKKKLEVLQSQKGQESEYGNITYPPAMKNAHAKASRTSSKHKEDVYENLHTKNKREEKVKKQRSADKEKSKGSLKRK

[6] = biological target: Serine/threonine-protein phosphatase 5 (Homo sapiens) (UniProt P53041); test: Inhibition of PP5 (unknown origin) using pNPP as substrate at 200 uM after 5 mins by spectrophotometry; procedure, shortened: as §1
[7] = Selectivity ratio of IC50 for LMWPTP (unknown origin) to IC50 for Mycobacterium tuberculosis PTPB
[8] = biological target: MAP kinase p38 (Mus musculus) (UniProt P47811+O08911+Q9WUI1+Q9Z1B7); test: Effect on p38 phosphorylation in mouse RAW264.7 cells transfected with empty vector at 10 to 40 nM pre-treated for 1 hrs followed by stimulation with IFNgamma for 1 hr by Western blotting method; format: cell-based
[9] = Selectivity ratio of IC50 for SHP1 (unknown origin) to IC50 for Mycobacterium tuberculosis PTPB
Procedure, shortened: (§2)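 Each phosphatase in the 25-enzyme panel was tested for inhibition at 200 μM compound. The mPTPB IC50 was determined against mPTPB-catalysed hydrolysis of para-nitrophenyl phosphate. The ratio is the panel-enzyme IC50 divided by the mPTPB IC50.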

[10] = Selectivity ratio of IC50 for TC-PTP (unknown origin) to IC50 for Mycobacterium tuberculosis PTPB; procedure, shortened: as §2
[11] = biological target: Receptor-type tyrosine-protein phosphatase mu (Homo sapiens) (UniProt P28827); test: Inhibition of PTPmu (unknown origin) using pNPP as substrate at 200 uM after 5 mins by spectrophotometry; procedure, shortened: as §1
[12] = biological target: Low molecular weight protein-tyrosine phosphatase A (Mycobacterium tuberculosis) (UniProt P9WIA1); test: Inhibition of Mycobacterium tuberculosis PTPA expressed in Escherichia coli using pNPP as substrate at 200 uM after 5 mins by spectrophotometry; procedure, shortened: as §1
Chain of Low molecular weight protein-tyrosine phosphatase A (Mycobacterium tuberculosis) (P9WIA1 whole entry): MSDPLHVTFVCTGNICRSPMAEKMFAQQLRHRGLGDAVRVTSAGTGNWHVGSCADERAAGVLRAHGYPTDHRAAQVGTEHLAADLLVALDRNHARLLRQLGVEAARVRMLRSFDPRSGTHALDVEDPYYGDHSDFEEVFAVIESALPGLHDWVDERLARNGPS

[13] = Selectivity ratio of IC50 for PTPepsilon (unknown origin) to IC50 for Mycobacterium tuberculosis PTPB; procedure, shortened: as §2
[14] = biological target: Tyrosine-protein phosphatase non-receptor type 22 (Homo sapiens) (UniProt Q9Y2R2); test: Inhibition of LYP (unknown origin) expressed in Escherichia coli using pNPP as substrate at 200 uM after 5 mins by spectrophotometry; procedure, shortened: as §1
Chain of Tyrosine-protein phosphatase non-receptor type 22 (Homo sapiens) (Q9Y2R2 whole entry): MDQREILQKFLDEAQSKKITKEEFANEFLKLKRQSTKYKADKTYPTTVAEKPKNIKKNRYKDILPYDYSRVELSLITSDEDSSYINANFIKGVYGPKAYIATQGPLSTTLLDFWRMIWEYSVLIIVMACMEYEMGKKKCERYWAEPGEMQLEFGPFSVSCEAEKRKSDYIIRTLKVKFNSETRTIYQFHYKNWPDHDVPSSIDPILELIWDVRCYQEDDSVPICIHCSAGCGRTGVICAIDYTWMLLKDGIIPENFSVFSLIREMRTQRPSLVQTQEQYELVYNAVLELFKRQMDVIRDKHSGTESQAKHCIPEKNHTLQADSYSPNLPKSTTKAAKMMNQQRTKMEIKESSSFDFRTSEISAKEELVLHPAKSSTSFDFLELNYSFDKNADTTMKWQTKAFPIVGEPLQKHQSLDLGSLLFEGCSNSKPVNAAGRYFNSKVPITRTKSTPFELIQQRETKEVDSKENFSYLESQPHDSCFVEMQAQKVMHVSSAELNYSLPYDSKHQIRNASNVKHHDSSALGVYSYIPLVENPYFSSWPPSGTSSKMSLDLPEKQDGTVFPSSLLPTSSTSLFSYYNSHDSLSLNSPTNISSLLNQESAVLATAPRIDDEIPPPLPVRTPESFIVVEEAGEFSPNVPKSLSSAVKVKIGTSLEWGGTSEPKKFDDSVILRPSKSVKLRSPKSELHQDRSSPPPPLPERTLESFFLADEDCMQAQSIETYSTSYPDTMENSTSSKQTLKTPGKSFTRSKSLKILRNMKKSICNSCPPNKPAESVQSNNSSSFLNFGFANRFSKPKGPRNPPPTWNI

Laforin (Homo sapiens) = Laforin (Homo sapiens) (UniProt O95278); test: Inhibition of Laforin (unknown origin) using pNPP as substrate at 200 uM after 5 mins by spectrophotometry; procedure, shortened: as §1
[15] = Selectivity ratio of IC50 for PTPmu (unknown origin) to IC50 for Mycobacterium tuberculosis PTPB; procedure, shortened: as §2
[16] = biological target: Receptor-type tyrosine-protein phosphatase C (Homo sapiens) (UniProt P08575); test: Inhibition of CD45 (unknown origin) expressed in Escherichia coli using pNPP as substrate at 200 uM after 5 mins by spectrophotometry; procedure, shortened: as §1
[17] = biological target: Receptor-type tyrosine-protein phosphatase F (Homo sapiens) (UniProt P10586); test: Inhibition of LAR (unknown origin) using pNPP as substrate at 200 uM after 5 mins by spectrophotometry; procedure, shortened: as §1
RAW264.7 [18] = test: Inhibition of Mycobacterium tuberculosis PTPB transfected in mouse RAW264.7 cells assessed as increase in ERK1/2 phosphorylation pre-treated for 1 hrs followed by stimulation with IFNgamma for 1 hr by Western blotting method; format: cell-based
[19] = biological target: Tyrosine-protein phosphatase non-receptor type 3 (Homo sapiens) (UniProt P26045); test: Inhibition of PTPH1 (unknown origin) using pNPP as substrate at 200 uM after 5 mins by spectrophotometry; procedure, shortened: as §1
[20] = biological target: Dual specificity protein phosphatase 3 (Homo sapiens) (UniProt P51452); test: Inhibition of VHR (unknown origin) using pNPP as substrate at 200 uM after 5 mins by spectrophotometry; procedure, shortened: as §1
Chain of Dual specificity protein phosphatase 3 (Homo sapiens) (P51452 whole entry, looked up): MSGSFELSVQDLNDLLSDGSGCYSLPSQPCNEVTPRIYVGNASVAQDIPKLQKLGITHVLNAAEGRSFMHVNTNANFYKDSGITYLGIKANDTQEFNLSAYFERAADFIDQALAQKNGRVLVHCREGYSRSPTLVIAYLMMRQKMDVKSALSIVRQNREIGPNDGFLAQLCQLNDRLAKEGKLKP

[21] = Selectivity ratio of IC50 for PTPgamma (unknown origin) to IC50 for Mycobacterium tuberculosis PTPB; procedure, shortened: as §2
[22] = biological target: Receptor-type tyrosine-protein phosphatase gamma (Homo sapiens) (UniProt P23470); test: Inhibition of PTPgamma (unknown origin) using pNPP as substrate at 200 uM after 5 mins by spectrophotometry; procedure, shortened: as §1
[23] = biological target: Tyrosine-protein phosphatase non-receptor type 1 (Homo sapiens) (UniProt P18031); test: Inhibition of PTP1B (unknown origin) expressed in Escherichia coli using pNPP as substrate at 200 uM after 5 mins by spectrophotometry; procedure, shortened: as §1
[24] = Selectivity ratio of IC50 for PTPsigma (unknown origin) to IC50 for Mycobacterium tuberculosis PTPB; procedure, shortened: as §2
[25] = Selectivity ratio of IC50 for VHR (unknown origin) to IC50 for Mycobacterium tuberculosis PTPB; procedure, shortened: as §2
[26] = Selectivity ratio of IC50 for Laforin (unknown origin) to IC50 for Mycobacterium tuberculosis PTPB
[27] = biological target: Receptor-type tyrosine-protein phosphatase S (Homo sapiens) (UniProt Q13332); test: Inhibition of PTPsigma (unknown origin) using pNPP as substrate at 200 uM after 5 mins by spectrophotometry; procedure, shortened: as §1
[28] = Selectivity ratio of IC50 for PTPH1 (unknown origin) to IC50 for Mycobacterium tuberculosis PTPB; procedure, shortened: as §2
[29] = Selectivity ratio of IC50 for CD45 (unknown origin) to IC50 for Mycobacterium tuberculosis PTPB
[30] = Selectivity ratio of IC50 for PTP1B (unknown origin) to IC50 for Mycobacterium tuberculosis PTPB
[31] = biological target: Tyrosine-protein phosphatase non-receptor type 13 (Homo sapiens) (UniProt Q12923); test: Inhibition of FAP1 (unknown origin) expressed in Escherichia coli using pNPP as substrate at 200 uM after 5 mins by spectrophotometry; procedure, shortened: as §1
Chain of Tyrosine-protein phosphatase non-receptor type 13 (Homo sapiens) (Q12923 whole entry): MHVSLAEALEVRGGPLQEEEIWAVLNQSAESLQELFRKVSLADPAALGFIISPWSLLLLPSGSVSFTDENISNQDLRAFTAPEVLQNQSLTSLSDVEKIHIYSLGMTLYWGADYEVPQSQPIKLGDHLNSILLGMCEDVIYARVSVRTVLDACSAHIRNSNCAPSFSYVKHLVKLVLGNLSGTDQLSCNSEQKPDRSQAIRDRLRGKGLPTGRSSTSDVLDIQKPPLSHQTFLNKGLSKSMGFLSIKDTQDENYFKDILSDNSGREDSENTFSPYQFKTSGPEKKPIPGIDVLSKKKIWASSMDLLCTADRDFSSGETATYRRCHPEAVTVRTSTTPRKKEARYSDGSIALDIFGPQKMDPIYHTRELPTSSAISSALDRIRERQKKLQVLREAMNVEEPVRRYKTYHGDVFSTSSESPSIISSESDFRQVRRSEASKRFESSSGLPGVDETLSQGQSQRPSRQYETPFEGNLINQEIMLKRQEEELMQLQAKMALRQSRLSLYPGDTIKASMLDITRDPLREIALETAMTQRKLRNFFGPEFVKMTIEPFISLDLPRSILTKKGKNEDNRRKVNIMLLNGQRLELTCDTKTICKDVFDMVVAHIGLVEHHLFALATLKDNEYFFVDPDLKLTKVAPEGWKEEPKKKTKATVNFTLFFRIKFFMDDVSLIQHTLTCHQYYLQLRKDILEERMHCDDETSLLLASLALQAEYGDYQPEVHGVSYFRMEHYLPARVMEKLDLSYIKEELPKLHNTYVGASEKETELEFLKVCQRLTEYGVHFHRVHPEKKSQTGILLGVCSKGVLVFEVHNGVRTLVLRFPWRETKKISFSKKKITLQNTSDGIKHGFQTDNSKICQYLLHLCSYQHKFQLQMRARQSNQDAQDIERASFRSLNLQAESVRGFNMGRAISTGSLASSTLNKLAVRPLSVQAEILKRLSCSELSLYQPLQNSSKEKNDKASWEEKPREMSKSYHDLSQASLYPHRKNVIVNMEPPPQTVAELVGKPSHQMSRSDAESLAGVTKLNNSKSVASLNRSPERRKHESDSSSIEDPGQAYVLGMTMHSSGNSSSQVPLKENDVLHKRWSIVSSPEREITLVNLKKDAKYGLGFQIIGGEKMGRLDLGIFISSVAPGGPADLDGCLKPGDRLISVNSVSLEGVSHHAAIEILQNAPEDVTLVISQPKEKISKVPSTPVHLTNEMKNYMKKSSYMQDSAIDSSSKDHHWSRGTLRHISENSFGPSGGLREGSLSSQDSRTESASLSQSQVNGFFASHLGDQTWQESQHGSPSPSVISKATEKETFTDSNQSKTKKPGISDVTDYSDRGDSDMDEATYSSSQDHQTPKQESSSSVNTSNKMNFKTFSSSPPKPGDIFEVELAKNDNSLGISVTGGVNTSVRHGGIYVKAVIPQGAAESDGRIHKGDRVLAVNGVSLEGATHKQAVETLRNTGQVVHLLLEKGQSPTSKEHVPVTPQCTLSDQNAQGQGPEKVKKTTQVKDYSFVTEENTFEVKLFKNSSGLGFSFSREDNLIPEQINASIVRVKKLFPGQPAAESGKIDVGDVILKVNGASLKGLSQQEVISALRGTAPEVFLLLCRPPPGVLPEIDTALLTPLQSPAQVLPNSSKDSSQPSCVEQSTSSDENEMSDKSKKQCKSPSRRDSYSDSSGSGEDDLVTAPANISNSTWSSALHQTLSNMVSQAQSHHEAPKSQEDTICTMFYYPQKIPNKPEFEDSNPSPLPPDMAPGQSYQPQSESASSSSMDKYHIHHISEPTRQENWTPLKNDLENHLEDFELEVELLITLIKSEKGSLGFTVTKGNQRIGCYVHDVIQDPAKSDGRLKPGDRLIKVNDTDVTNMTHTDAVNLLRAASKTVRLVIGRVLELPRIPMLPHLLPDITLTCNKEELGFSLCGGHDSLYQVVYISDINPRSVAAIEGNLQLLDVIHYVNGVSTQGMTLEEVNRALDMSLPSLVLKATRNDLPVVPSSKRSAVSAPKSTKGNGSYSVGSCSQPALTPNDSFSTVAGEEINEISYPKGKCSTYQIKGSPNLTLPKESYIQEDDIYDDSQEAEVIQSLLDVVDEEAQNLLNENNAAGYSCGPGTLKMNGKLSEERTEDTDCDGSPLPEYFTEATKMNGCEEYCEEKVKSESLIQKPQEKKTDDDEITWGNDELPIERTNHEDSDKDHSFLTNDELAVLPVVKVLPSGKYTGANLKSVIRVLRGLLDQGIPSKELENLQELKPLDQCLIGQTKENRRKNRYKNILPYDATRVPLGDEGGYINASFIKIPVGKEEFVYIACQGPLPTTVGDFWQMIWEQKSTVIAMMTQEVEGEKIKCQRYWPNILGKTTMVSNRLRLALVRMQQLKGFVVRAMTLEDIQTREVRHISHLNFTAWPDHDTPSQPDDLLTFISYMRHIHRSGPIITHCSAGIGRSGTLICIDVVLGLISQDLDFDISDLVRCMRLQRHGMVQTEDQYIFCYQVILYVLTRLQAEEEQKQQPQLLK

[32] = Selectivity ratio of IC50 for Meg2 (unknown origin) to IC50 for Mycobacterium tuberculosis PTPB
RAW264.7 [33] = test: Inhibition of Mycobacterium tuberculosis PTPB transfected in mouse RAW264.7 cells assessed as increase in p38 phosphorylation pre-treated for 1 hrs followed by stimulation with IFNgamma for 1 hr by Western blotting method; format: cell-based
[34] = biological target: Dual specificity protein phosphatase 10 (Homo sapiens) (UniProt Q9Y6W6); test: Inhibition of MKP5 (unknown origin) using pNPP as substrate at 200 uM after 5 mins by spectrophotometry; procedure, shortened: as §1
[35] = Selectivity ratio of IC50 for MKP5 (unknown origin) to IC50 for Mycobacterium tuberculosis PTPB
[36] = biological target: Tyrosine-protein phosphatase non-receptor type 11 (Homo sapiens) (UniProt Q06124); test: Inhibition of SHP2 (unknown origin) expressed in Escherichia coli using pNPP as substrate at 200 uM after 5 mins by spectrophotometry; procedure, shortened: as §1
[37] = biological target: Receptor-type tyrosine-protein phosphatase alpha (Homo sapiens) (UniProt P18433); test: Inhibition of PTPalpha (unknown origin) using pNPP as substrate at 200 uM after 5 mins by spectrophotometry; procedure, shortened: as §1
[38] = biological target: Dual specificity protein phosphatase CDC14A (Homo sapiens) (UniProt Q9UNH5); test: Inhibition of CDC14A (unknown origin) using pNPP as substrate at 200 uM after 5 mins by spectrophotometry; procedure, shortened: as §1
[39] = Selectivity ratio of IC50 for SHP2 (unknown origin) to IC50 for Mycobacterium tuberculosis PTPB; procedure, shortened: as §2
[40] = Selectivity ratio of IC50 for LAR (unknown origin) to IC50 for Mycobacterium tuberculosis PTPB
[41] = biological target: Low molecular weight phosphotyrosine protein phosphatase (Homo sapiens) (UniProt P24666); test: Inhibition of LMWPTP (unknown origin) using pNPP as substrate at 200 uM after 5 mins by spectrophotometry; procedure, shortened: as §1
[42] = Selectivity ratio of IC50 for FAP1 (unknown origin) to IC50 for Mycobacterium tuberculosis PTPB
[43] = test system: Mycobacterium tuberculosis; test: Selectivity ratio of IC50 for Mycobacterium tuberculosis PTPA to IC50 for Mycobacterium tuberculosis PTPB
[44] = biological target: Dual specificity protein phosphatase 22 (Homo sapiens) (UniProt Q9NRW4); test: Inhibition of VHX (unknown origin) expressed in Escherichia coli using pNPP as substrate at 200 uM after 5 mins by spectrophotometry; procedure, shortened: as §1
[45] = Selectivity ratio of IC50 for CDC14A (unknown origin) to IC50 for Mycobacterium tuberculosis PTPB
[46] = biological target: Mitogen-activated protein kinase 1 and 3 (ERK2 and ERK1) (Mus musculus) (UniProt P63085+Q63844); test: Effect on ERK1/2 phosphorylation in mouse RAW264.7 cells transfected with empty vector at 10 to 40 nM pre-treated for 1 hrs followed by stimulation with IFNgamma for 1 hr by Western blotting method; format: cell-based
[47] = Selectivity ratio of IC50 for VHX (unknown origin) to IC50 for Mycobacterium tuberculosis PTPB; procedure, shortened: as §2
[48] = biological target: Receptor-type tyrosine-protein phosphatase epsilon (Homo sapiens) (UniProt P23469); test: Inhibition of PTPepsilon (unknown origin) using pNPP as substrate at 200 uM after 5 mins by spectrophotometry; procedure, shortened: as §1
Chain of Receptor-type tyrosine-protein phosphatase epsilon (Homo sapiens) (P23469 whole entry): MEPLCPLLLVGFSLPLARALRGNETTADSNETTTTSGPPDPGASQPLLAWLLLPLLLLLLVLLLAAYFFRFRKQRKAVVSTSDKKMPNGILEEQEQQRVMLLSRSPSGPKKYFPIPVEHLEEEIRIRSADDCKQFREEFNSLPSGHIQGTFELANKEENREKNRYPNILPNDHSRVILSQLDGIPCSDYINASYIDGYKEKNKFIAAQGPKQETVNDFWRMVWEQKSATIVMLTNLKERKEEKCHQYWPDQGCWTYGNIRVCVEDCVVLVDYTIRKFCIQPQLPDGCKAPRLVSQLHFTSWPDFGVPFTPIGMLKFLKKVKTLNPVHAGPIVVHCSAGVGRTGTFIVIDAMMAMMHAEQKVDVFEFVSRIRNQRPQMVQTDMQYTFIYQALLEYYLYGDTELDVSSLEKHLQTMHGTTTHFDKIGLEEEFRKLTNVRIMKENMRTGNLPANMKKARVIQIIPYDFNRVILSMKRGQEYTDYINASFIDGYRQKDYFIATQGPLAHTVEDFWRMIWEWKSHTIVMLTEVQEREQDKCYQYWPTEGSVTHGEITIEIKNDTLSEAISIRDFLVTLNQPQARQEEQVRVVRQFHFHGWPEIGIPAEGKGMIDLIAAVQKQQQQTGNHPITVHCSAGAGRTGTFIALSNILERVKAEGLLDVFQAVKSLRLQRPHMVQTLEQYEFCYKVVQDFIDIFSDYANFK

[49] = Selectivity ratio of IC50 for LYP (unknown origin) to IC50 for Mycobacterium tuberculosis PTPB
RAW264.7 [50] = test: Inhibition of Mycobacterium tuberculosis PTPB transfected in mouse RAW264.7 cells decrease in Akt phosphorylation pre-treated for 1 hrs followed by stimulation with IFNgamma for 1 hr by Western blotting method; format: cell-based
[51] = Selectivity ratio of IC50 for PTPbeta (unknown origin) to IC50 for Mycobacterium tuberculosis PTPB; procedure, shortened: as §2
[52] = Selectivity ratio of IC50 for PP5 (unknown origin) to IC50 for Mycobacterium tuberculosis PTPB
[53] = Reversible competitive inhibition of Mycobacterium tuberculosis PTPB expressed in Escherichia coli BL21/DE3 cells using pNPP as substrate after 5 mins by Lineweaver-Burk plot analysis
[54] = biological target: Tyrosine-protein phosphatase non-receptor type 2 (Homo sapiens) (UniProt P17706); test: Inhibition of TC-PTP (unknown origin) using pNPP as substrate at 200 uM after 5 mins by spectrophotometry; procedure, shortened: as §1
[55] = biological target: Tyrosine-protein phosphatase non-receptor type 9 (Homo sapiens) (UniProt P43378); test: Inhibition of Meg2 (unknown origin) using pNPP as substrate at 200 uM after 5 mins by spectrophotometry; procedure, shortened: as §1
[56] = Selectivity ratio of IC50 for HePTP (unknown origin) to IC50 for Mycobacterium tuberculosis PTPB
[57] = Selectivity ratio of IC50 for PTPalpha (unknown origin) to IC50 for Mycobacterium tuberculosis PTPB; procedure, shortened: as §2

O=C(Nc1ccccc1)C(c1ccccc1)S(=O)(=O)O (racemic)
Ratio IC50 (BL21-DE3): 180
IC50 [1]: 1 µM

O=C(C(c1ccccc1)S(=O)(=O)O)N1CCCC2CCCCC21 (racemic)
Activity [2]: inactive
inhibition [3]: inactive
inhibition [4]: inactive
inhibition [5]: inactive
inhibition [6]: inactive
Ratio IC50 [7]: > 10000
Activity [8]: inactive
Ratio IC50 [9]: > 10000
Ratio IC50 [10]: > 10000
inhibition [11]: inactive
inhibition [12]: inactive
Ratio IC50 [13]: > 10000
inhibition [14]: inactive
inhibition (Laforin (Homo sapiens)): inactive
Ratio IC50 [15]: > 10000
inhibition [16]: inactive
inhibition [17]: inactive
inhibition (RAW264.7 [18]): Dose-dependent effect
inhibition [19]: inactive
inhibition [20]: inactive
Ratio IC50 [21]: > 10000
inhibition [22]: inactive
inhibition [23]: inactive
Ratio IC50 [24]: > 10000
Ratio IC50 [25]: > 10000
Ratio IC50 [26]: > 10000
inhibition [27]: inactive
Ratio IC50 [28]: > 10000
Ratio IC50 [29]: > 10000
Ratio IC50 [30]: > 10000
inhibition [31]: inactive
Ratio IC50 [32]: > 10000
inhibition (RAW264.7 [33]): Dose-dependent effect
inhibition [34]: inactive
Ratio IC50 [35]: > 10000
inhibition [36]: inactive
inhibition [37]: inactive
inhibition [38]: inactive
Ratio IC50 [39]: > 10000
Ratio IC50 [40]: > 10000
inhibition [41]: inactive
Ratio IC50 [42]: > 10000
Ratio IC50 [43]: > 10000
inhibition [44]: inactive
Ratio IC50 [45]: > 10000
Activity [46]: inactive
Ratio IC50 [47]: > 10000
inhibition [48]: inactive
Ratio IC50 [49]: > 10000
inhibition (RAW264.7 [50]): Dose-dependent effect
Ratio IC50 [51]: > 10000
Ratio IC50 [52]: > 10000
Ki [53]: 0.0079 µM
inhibition [54]: inactive
inhibition [55]: inactive
Ratio IC50 [56]: > 10000
IC50 [1]: 0.018 µM
Ratio IC50 [57]: > 10000
